The values below come from ChEMBL document CHEMBL3085655, “4β-Methyl-5-(3-hydroxyphenyl)morphan opioid agonist and partial agonist derived from a 4β-methyl-5-(3-hydroxyphenyl)morphan pure antagonist” (J Med Chem, 2013).

Test [1] has as its target T1, Kappa-type opioid receptor (Homo sapiens, UniProt P41145). As to the kind of experiment: Displacement of [3H]U-69593 from human kappa opioid receptor expressed in CHO cells. The test is classed as cell-based. In a few lines: (§1)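 Competition radioligand binding at the human receptors, run at the Psychoactive Drug Screening Program. Radioligands were [3H]DAMGO (MOR), [3H]DADLE (DOR) and [3H]U69,593 (KOR). Radioligand Kd determined by homologous competition binding with the receptor-specific radioligand. Ki values reported.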
(Loss of bound radioactivity is the signal in a displacement assay; it reports binding, not function.)

Test [2] deals with T2, Delta-type opioid receptor (Homo sapiens, UniProt P41143). As to the kind of experiment: Displacement of [3H]DADLE from human delta opioid receptor expressed in CHO cells. The test is classed as cell-based. The procedure, abridged:
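Competition radioligand binding at the human receptors, run at the Psychoactive Drug Screening Program. Radioligand Kd determined by homologous competition binding with the receptor-specific radioligand. Ki values reported.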

Test [3] concerns the target T3, Mu-type opioid receptor (Homo sapiens, UniProt P35372). As to the kind of experiment: Agonist activity at human mu opioid receptor expressed in CHO cells by [35S]GTPgammaS binding assay. Type of test: functional, cell-based. The procedure, abridged:
(§2)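 Membranes from CHO cells over-expressing the human receptor. Stimulated [35S]GTPγS binding measured with eight concentrations chosen to define both asymptotes of the concentration-response curve. EC50 and Emax calculated. Emax expressed as a percentage of the Emax of the standard agonist on the same plate: DAMGO (mu), DPDPE (delta), U50,488 (kappa). Mean ± SE of at least three experiments.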
(GTPγS is a poorly hydrolysed GTP analogue; its binding reports G protein activation.)

The target of test [4] is T3, Mu-type opioid receptor. In words: Displacement of [3H]DAMGO from human mu opioid receptor expressed in CHO cells. The test is classed as cell-based. The procedure, abridged: as §1
Test [5] deals with T2, Delta-type opioid receptor. In words: Intrinsic agonist activity at human delta opioid receptor expressed in CHO cells by [35S]GTPgammaS binding assay. Type of test: functional, cell-based.
Test [6] addresses T3, Mu-type opioid receptor. As to the kind of experiment: Agonist activity at human mu opioid receptor expressed in CHO cells by [35S]GTPgammaS binding assay relative to DAMGO. The test is classed as functional, cell-based. In a few lines: as §2
Test [7] concerns the target T2, Delta-type opioid receptor. In words: Agonist activity at human delta opioid receptor expressed in CHO cells by [35S]GTPgammaS binding assay relative to DPDPE. Type of test: functional, cell-based. In a few lines:
as §2

The target in test [8] is T2, Delta-type opioid receptor. In words: Agonist activity at human delta opioid receptor expressed in CHO cells by [35S]GTPgammaS binding assay. Type of test: functional, cell-based. The procedure, abridged: as §2
For test [9], the target named is T1, Kappa-type opioid receptor. As to the kind of experiment: Agonist activity at human kappa opioid receptor expressed in CHO cells by [35S]GTPgammaS binding assay. The test is classed as functional, cell-based. The procedure, abridged: as §2
Test [10] concerns the target T1, Kappa-type opioid receptor. In words: Agonist activity at human kappa opioid receptor expressed in CHO cells by [35S]GTPgammaS binding assay relative to U50,488. The test is classed as functional, cell-based. In a few lines:
as §2

Test [11] addresses T2, Delta-type opioid receptor. As to the kind of experiment: Intrinsic activity at human delta opioid receptor expressed in CHO cells by [35S]GTPgammaS binding assay. The test is classed as functional, cell-based.
In test [12] the target is T1, Kappa-type opioid receptor. In words: Antagonist activity at human kappa opioid receptor expressed in CHO cells by [35S]GTPgammaS binding assay. Type of test: functional, cell-based. In a few lines:
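Inhibition of [35S]GTPγS binding stimulated by the selective agonist in CHO cells over-expressing the human receptor. Agonists were DPDPE (delta) and U69,593 (kappa). Agonist dose-response curves run with and without a single concentration of test compound. Ke = [L]/(DR−1), where DR is the ratio of agonist EC50 with and without test compound. Mean ± SE of at least three experiments.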

T3 sequence (P35372 whole entry): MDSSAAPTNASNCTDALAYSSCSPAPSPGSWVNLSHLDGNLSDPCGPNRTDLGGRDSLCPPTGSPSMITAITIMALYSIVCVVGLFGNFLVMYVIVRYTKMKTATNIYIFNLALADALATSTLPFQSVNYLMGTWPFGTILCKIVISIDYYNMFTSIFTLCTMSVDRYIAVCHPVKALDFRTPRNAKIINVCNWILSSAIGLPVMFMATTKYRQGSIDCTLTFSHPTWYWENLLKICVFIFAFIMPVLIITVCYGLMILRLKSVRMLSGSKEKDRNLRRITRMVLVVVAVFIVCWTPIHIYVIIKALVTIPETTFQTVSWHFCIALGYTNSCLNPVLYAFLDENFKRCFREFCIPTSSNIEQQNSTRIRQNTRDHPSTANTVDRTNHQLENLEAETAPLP
T2 sequence (P41143 whole entry): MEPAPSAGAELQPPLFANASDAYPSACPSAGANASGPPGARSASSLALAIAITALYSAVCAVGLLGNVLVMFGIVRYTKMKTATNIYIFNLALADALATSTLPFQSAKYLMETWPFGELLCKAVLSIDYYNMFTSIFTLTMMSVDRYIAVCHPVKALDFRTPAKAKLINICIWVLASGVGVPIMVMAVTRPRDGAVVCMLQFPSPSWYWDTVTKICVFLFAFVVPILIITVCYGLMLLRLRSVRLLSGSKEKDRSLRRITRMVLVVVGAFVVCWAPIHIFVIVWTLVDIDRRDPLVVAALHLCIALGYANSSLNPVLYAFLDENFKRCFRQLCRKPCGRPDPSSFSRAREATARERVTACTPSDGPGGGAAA
T1 sequence (P41145 whole entry): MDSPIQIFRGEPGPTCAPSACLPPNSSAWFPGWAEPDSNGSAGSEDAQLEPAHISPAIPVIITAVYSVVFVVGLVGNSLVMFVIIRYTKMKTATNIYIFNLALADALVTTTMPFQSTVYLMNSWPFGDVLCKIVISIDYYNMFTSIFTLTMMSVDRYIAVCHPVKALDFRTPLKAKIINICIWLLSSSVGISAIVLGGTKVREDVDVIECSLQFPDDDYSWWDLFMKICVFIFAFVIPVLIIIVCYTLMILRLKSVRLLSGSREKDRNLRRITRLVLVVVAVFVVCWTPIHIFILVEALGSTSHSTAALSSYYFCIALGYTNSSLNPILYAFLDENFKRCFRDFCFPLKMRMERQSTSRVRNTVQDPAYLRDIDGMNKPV

Turning to `CCN[C@H]1C[C@H]2C[C@@](c3cccc(O)c3)(C1)[C@H](C)CN2CCCc1ccccc1`, the Ki (commonly the dissociation constant of the complex between target and ligand, obtained from inhibition or displacement) in test [1] is 0.00822 µM; in test [2], 0.264 µM; at Mu-type opioid receptor [4], 0.00335 µM. Further, the EC50 (usually the concentration needed to bring the measured effect to its halfway point) at Mu-type opioid receptor [3] turned out to be 0.033 µM. This compound also returned an Agonist potency in test [5] greater than 5 µM. Besides, the Emax – broadly, the greatest response seen or fitted, relative to the assay's reference – on Mu-type opioid receptor [6] turned out to be 14%.
In the case of `C[C@@H]1CN(CCCc2ccccc2)[C@@H]2CCC[C@]1(c1cccc(O)c1)C2`, the inhibition constant Ki in [1] amounted to 0.00779 µM; in test [2], 0.161 µM; on Mu-type opioid receptor [4], 0.00161 µM.
Take `CN[C@H]1C[C@H]2C[C@@](c3cccc(O)c3)(C1)[C@H](C)CN2CCCc1ccccc1`: the Ki in test [1] was 0.0209 µM; in test [2], 0.0362 µM; at Mu-type opioid receptor [4] it was 0.000371 µM. Moreover, the Emax in test [7] was determined as 101%; at Mu-type opioid receptor [6] it was 105%. Moreover, the EC50 in test [8] was found to be 0.0148 µM; at Mu-type opioid receptor [3], 0.015 µM.
As to `C[C@@H]1CN(CCCc2ccccc2)[C@H]2C[C@H](N(C)C)C[C@]1(c1cccc(O)c1)C2`, the Ki came to 0.0099 µM in test [1], 0.0184 µM in [2] and 0.00028 µM on Mu-type opioid receptor [4]. For the same compound, the figures for the Emax (in test [7]; on Mu-type opioid receptor [6]) were 55% and 104%, respectively. The EC50 is 0.038 µM in test [8] and 0.0065 µM on Mu-type opioid receptor [3].
`C[C@@H]1CN(CCCc2ccccc2)[C@H]2C[C@H](N(C)CC3CC3)C[C@]1(c1cccc(O)c1)C2`: the Ki in test [1] is 0.00092 µM; in test [2], 0.00904 µM; on Mu-type opioid receptor [4], 0.00043 µM. Also, the Emax in test [7] amounted to 24%; at Mu-type opioid receptor [6], 109%; in [10], 38%. Besides, the EC50 stood at 0.0103 µM in test [8], 0.0027 µM on Mu-type opioid receptor [3] and 0.04 µM in [9].
On to `CCCN[C@H]1C[C@H]2C[C@@](c3cccc(O)c3)(C1)[C@H](C)CN2CCCc1ccccc1`, for which the figures for the Ki (in test [1]; in [2]; at Mu-type opioid receptor [4]) were 0.0014 µM, 0.0738 µM and 0.00166 µM, respectively. In addition, the EC50 on Mu-type opioid receptor [3] worked out at 0.018 µM; in test [9] it was 0.293 µM. Further, the Agonist potency in [5] is greater than 5 µM. For the same compound, the values for the Emax (at Mu-type opioid receptor [6]; in [10]) were 57% and 20.7%, respectively.
In [11], `CCN(C)[C@H]1C[C@H]2C[C@@](c3cccc(O)c3)(C1)[C@H](C)CN2CCCc1ccccc1` showed an Intrinsic activity greater than 5 µM. The EC50 on Mu-type opioid receptor [3] was found to be 0.06 µM. The same compound yielded an Agonist potency in test [5] greater than 5 µM. The compound also showed an Emax at Mu-type opioid receptor [6] of 94%.
For `C[C@@H]1CN(CCCc2ccccc2)[C@H]2C[C@H](NCC3CC3)C[C@]1(c1cccc(O)c1)C2`, the Ki in test [1] turned out to be 0.0137 µM; at Mu-type opioid receptor [4] it was 0.00755 µM. For the same compound, at Mu-type opioid receptor [3], the EC50 was 0.13 µM. In addition, the Emax on Mu-type opioid receptor [6] stood at 52%.
Regarding `C[C@@H]1CN(CCCc2ccccc2)[C@H]2C[C@H](N)C[C@]1(c1cccc(O)c1)C2`, the Emax was determined as 101% in [7] and 74% on Mu-type opioid receptor [6]. In addition, the EC50 in test [8] (cho) was determined as 0.0075 µM; at Mu-type opioid receptor [3] (cho) it was 0.0195 µM. In [12], this compound yielded a Ke of 10.1 nM.
As to `C[C@H]1CN(CCCc2ccccc2)[C@@H]2C[C@@H](N)C[C@@]1(c1cccc(O)c1)C2`, the EC50 at Mu-type opioid receptor [3] worked out at 0.0206 µM. This compound displayed an Agonist potency in test [5] greater than 5 µM. This compound also registered a Ke in [12] of 21.7 nM. The maximum response (Emax) on Mu-type opioid receptor [6] is 44%.
